# Assay results: ChEMBL document CHEMBL4043129, “Design, synthesis and bioactivities of Celecoxib analogues or derivatives” (Bioorg Med Chem, 2017)
# Active and inactive are the calls of the source. No cut-off for these calls is given here.
# Key:
# [1] = Lipid/water partition coefficient, log P of the compound; assay type: physicochemical
# [2] = biological target: T1, Prostaglandin G/H synthase 1 (Rattus norvegicus, UniProt Q63921); assay: Inhibition of COX-1 in rat peritoneal macrophages assessed as reduction in [125I]-6-Keto-PGF1alpha production using arachidonic acid as substrate pretreated for 30 mins followed by substrate addition measured after 30 mins
# T1 sequence (Q63921 whole entry): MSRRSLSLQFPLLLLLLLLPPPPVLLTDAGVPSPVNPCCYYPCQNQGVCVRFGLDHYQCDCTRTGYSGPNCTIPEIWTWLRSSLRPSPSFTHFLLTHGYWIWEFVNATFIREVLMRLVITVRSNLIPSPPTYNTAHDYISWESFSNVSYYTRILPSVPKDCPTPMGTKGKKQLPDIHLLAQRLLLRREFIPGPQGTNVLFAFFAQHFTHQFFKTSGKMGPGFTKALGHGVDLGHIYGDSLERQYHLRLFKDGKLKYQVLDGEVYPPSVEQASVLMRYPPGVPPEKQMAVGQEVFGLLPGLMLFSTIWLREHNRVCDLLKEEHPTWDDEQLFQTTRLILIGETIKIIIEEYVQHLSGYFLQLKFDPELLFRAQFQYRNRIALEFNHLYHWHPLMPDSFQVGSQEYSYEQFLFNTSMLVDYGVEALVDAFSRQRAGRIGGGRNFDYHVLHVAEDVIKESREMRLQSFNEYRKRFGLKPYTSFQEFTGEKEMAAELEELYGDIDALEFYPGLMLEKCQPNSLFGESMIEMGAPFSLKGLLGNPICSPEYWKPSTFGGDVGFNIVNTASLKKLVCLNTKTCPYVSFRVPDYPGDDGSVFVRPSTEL
# Method in brief: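 Rat peritoneal macrophages were elicited with 5 mL 0.5% gelatin i.p. and harvested after 5 h. Cells were washed, seeded at 1.0 × 10^6/mL and adhered 24 h at 37 °C, 5% CO2, then kept 24 h in 0.5% FCS RPMI-1640. Compounds at several concentrations were added for 30 min, then arachidonic acid for 30 min. 125I-6-keto-PGF1α was read by kit, and IC50 was taken as the concentration halving radioactivity.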
# [3] = biological target: T2, Prostaglandin G/H synthase 2 (Rattus norvegicus, UniProt P35355); assay: Inhibition of COX-2 in rat peritoneal macrophages assessed as reduction in PGE2 production using radiolabelled-arachidonic acid as substrate pretreated for 30 mins followed by substrate addition measured after 30 mins
# T2 sequence (P35355 whole entry): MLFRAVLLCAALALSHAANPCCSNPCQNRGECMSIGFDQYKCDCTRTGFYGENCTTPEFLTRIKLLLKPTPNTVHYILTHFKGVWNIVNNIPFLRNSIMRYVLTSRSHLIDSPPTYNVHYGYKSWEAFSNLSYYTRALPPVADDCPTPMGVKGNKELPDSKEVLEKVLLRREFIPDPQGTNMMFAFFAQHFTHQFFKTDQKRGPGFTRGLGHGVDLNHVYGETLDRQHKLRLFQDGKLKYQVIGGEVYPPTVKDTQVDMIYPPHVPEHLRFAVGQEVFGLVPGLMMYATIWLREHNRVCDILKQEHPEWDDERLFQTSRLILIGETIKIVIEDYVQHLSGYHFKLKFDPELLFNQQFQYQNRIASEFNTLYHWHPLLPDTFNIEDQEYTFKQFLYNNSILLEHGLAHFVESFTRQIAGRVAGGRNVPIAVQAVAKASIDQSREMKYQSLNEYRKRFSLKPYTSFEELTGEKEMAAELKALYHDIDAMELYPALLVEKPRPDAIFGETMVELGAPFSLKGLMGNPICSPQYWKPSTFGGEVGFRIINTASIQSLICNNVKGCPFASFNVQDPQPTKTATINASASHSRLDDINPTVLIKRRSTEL
# [4] = Selectivity index, ratio of IC50 for COX1 in rat peritoneal macrophages to IC50 for COX2 in rat peritoneal macrophages
# Method in brief: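 Both IC50s come from gelatin-elicited rat peritoneal macrophages given 0.5% FCS RPMI-1640 for 24 h, then compound for 30 min and arachidonic acid for 30 min. COX-1 was read as 125I-6-keto-PGF1α. For COX-2, cells first had 10% FCS for 1 h, a PBS rinse and […] LPS for 8 h, and supernatant PGE2 was read. Each IC50 is the concentration halving radioactivity.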
# [5] = Dissociation constant, pKa of the compound; assay type: physicochemical
# [6] = system: Rattus norvegicus; assay: In-vivo inhibition of COX2 in rat at 20 mg/kg measured after 20 mins; assay type: functional
# [7] = system: Rattus norvegicus; assay: In-vivo inhibition of COX2 in rat at 20 mg/kg measured after 40 mins; assay type: functional
# [8] = system: Rattus norvegicus; assay: In-vivo inhibition of COX2 in rat at 20 mg/kg measured after 60 mins; assay type: functional; conditions: 1 h
# [9] = system: Rattus norvegicus; assay: In-vivo inhibition of COX2 in rat at 20 mg/kg measured after 90 mins; assay type: functional; conditions: 1.5 h
# [10] = system: Rattus norvegicus; assay: In-vivo inhibition of COX2 in rat at 20 mg/kg measured after 120 mins; assay type: functional; conditions: 2 h
# [11] = system: Rattus norvegicus; assay: Anti-inflammatory activity in rat assessed as reduction in PGE2 release at 20 mg/kg measured after 2 hrs; assay type: functional, organism-based
SMILES,logP [1],IC50 [2] [µM],IC50 [3] [µM],Ratio IC50 [4],pKa [5],inhibition in vivo at 20 mg/kg [6] [%],inhibition in vivo at 20 mg/kg [7] [%],inhibition in vivo at 20 mg/kg [8] [%],inhibition in vivo at 20 mg/kg [9] [%],inhibition in vivo at 20 mg/kg [10] [%],Activity [11]
CN1C=CN(C2SC(C(F)(F)F)=CN2c2ccc(S(N)(=O)=O)cc2)C=C1 (stereo not given),2.38,52.4,0.0793,660.3,7.5,42.5,63.1,86.1,97.3,98,Active
CN1C=CN(C2NC(C(F)(F)F)=CN2c2ccc(S(N)(=O)=O)cc2)C=C1 (stereo not given),–,–,–,–,–,–,–,–,–,–,Active
CN1C=CC(C2SC(C(Cl)(Cl)Cl)=CN2c2ccc(S(N)(=O)=O)cc2)C=C1 (stereo not given),3.5,98.2,12.7,7.7,8,–,–,–,–,–,–
CC1=CN(c2ccc(S(N)(=O)=O)cc2)C(N2C=CN(C)C=C2)S1 (stereo not given),1.75,76.9,16.4,4.8,7.2,–,–,–,–,–,–
CN1C=CN(C2OC(C(Cl)(Cl)Cl)=CN2c2ccc(S(N)(=O)=O)cc2)C=C1 (stereo not given),2.41,53.4,0.099,539.3,7.55,40.6,60.9,85.9,95.4,97.9,Active
CC1=CN(c2ccc(S(N)(=O)=O)cc2)C(C2C=CN(C)C=C2)O1 (stereo not given),1.4,95.2,17.4,5.5,7.09,–,–,–,–,–,–
CN1C=CC(C2SC(C(F)(F)F)=CN2c2ccc(S(N)(=O)=O)cc2)C=C1 (stereo not given),2.77,80.5,8.08,10,7.62,–,–,–,–,–,–
CC1=CN(c2ccc(S(N)(=O)=O)cc2)C(N2C=CN(C)C=C2)O1 (stereo not given),1.04,98.5,20.1,4.9,7.01,–,–,–,–,–,–
Cc1ccc(-c2cc(C(F)(F)F)nn2-c2ccc(S(N)(=O)=O)cc2)cc1 [CELECOXIB],–,–,–,–,–,45.3,68.4,89.1,100,100,–
CC1=CN(c2ccc(S(N)(=O)=O)cc2)C(C2C=CN(C)C=C2)S1 (stereo not given),2.12,56.9,1.53,37.1,7.39,–,–,–,–,–,–
CN1C=CN(C2SC(C(Cl)(Cl)Cl)=CN2c2ccc(S(N)(=O)=O)cc2)C=C1 (stereo not given),3.13,88.6,11.6,7.7,7.76,–,–,–,–,–,–
CN1C=CC(C2OC(C(Cl)(Cl)Cl)=CN2c2ccc(S(N)(=O)=O)cc2)C=C1 (stereo not given),2.78,83.1,13.7,6.1,7.63,–,–,–,–,–,–
CN1C=CN(C2OC(C(F)(F)F)=CN2c2ccc(S(N)(=O)=O)cc2)C=C1 (stereo not given),1.68,55.6,1.27,43.8,7.18,–,–,–,–,–,–
CC1=CN(c2ccc(S(N)(=O)=O)cc2)C(C2C=CN(C)C=C2)N1 (stereo not given),–,–,–,–,–,–,–,–,–,–,Active
CN1C=CC(C2OC(C(F)(F)F)=CN2c2ccc(S(N)(=O)=O)cc2)C=C1 (stereo not given),2.05,50.2,0.053,947.5,7.33,44.6,64.9,87.5,99.6,100,Active
